Screens: PubChem BioAssay, Broad Institute
Cneo AK release = Cryptococcus neoformans cell lysis inducers, primary screen, AK release luminescence, single concentration; C. neoformans lysis, adenylate kinase release luminescence, 4 h; normalised: neutral wells 0, clomiphene wells 100; lysis activity, % at 15 µM; actives 0.2% (n = 360,000);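 active = mean lysis activity across replicates of at least 80%, whatever share of replicates individually reach that level; inactive = mean lysis activity below 80%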
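Test system: log-phase Cryptococcus neoformans yeast cells; Quantity: yeast cell density of 5 × 10^6 cells/mL; Buffer or medium: YPD; Doses: single compound concentration per well; Timing: 4 h at 37 °C static, read 1 h later; Measured by: AK luminescence; Read-out basis: lysis from increased AK signal; Control set: Clomiphene as positive control.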
Mot1-301 SUMO = yeast Mot1-301 growth rescue at high temperature, primary screen, SUMOylation pathway inhibitor project, S. cerevisiae, ATP luminescence, 38.5C; S. cerevisiae Mot1-301 growth rescue; percent above DMSO median, 100 means doubled; growth rescue, % at 18.8 µM; actives 1% (n = 320,000); AID 2716, 2010;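 active = every valid replicate shows activation above 250% relative to neutral control wells; inactive = the rest, any valid replicate at or below 250%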;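 also: OY570 slx delta 5 strain wells were the positive control but not used for scaling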
Statin myotox sup = suppressors of statin myotoxicity in C2C12 myotubes, primary screen, cell-based, single point, plate reader; C2C12 myotubes + simvastatin, ATP luminescence, 48 h; scaled: DMSO 0, geranylgeraniol control 100; actives 0.78% (n = 330,000); rescue of ATP level, % at 7.49 µM;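 active = mean ATP rescue above about 67%, or every replicate alone reaching that limit, limit read from the data, passing the limit was not always enough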;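 also: myotubes were challenged with 10 µM simvastatin during compound exposure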
Yeast Mot1 SUMO = growth restoration of Mot1-301 yeast on galactose, dose response, SUMO pathway inhibitor project, whole organism, S. cerevisiae, ATP luminescence, cherry-picked samples. S. cerevisiae Mot1-301 galactose growth, 24 h; -100 = growth of slx-deleted rescue strain. shares compounds with Mot1-301 SUMO. 2,300 tested, under 10 active. growth activity, percent, % at 42 µM;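 active = Signal drops as the depositor expects, and the fitted half-maximal dose is no more than ten times the top valid tested dose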;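 also: more negative values mean stronger growth rescue toward the control strain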
An asterisk follows results filed as active; x = no result given; + = active, no number. Sampled rows, rich in hits. Any-hit rate of the full collection: about 1.5%.

SMILES	Cneo AK release	Mot1-301 SUMO	Statin myotox sup	Yeast Mot1 SUMO
Cn1c(SCC(=O)Nc2ccc(N3CCOCC3)c(Cl)c2)nnc1-c1ccccc1	x	692*	x	0
Cc1ccc(C(C)C)c(OCCCN2CCc3ccccc3C2)c1	4	-9	-14	x
C[C@@H]1CN([C@H](C)CO)C(=O)c2cc(NC(=O)NC3CCCCC3)ccc2O[C@@H](C)CCCCO[C@@H]1CN(C)C(=O)CCC(F)(F)F	-3	x	x	x
Cc1nn(C)cc1NC(=O)C[C@@H]1CC[C@H]2[C@H](COc3ccc(NC(=O)NC(C)C)cc3C(=O)N2C)O1	57	x	-6	x
CC=Cc1ccc2n(c1=O)C[C@@H]1[C@@H](CO)[C@H](C(=O)NCCc3cn(C)cn3)N(C(=O)C3CCC3)[C@H]21 (mixture of isomers)	-4	x	-9	x
O=C(c1ccc(Cl)cc1Cl)N1CCOCC1	0	x	1	x
CCCNC(=O)[C@@H]1[C@@H](CO)[C@@H]2Cn3c(ccc(-c4ccccc4F)c3=O)[C@H]1N2CCC	x	x	-12	x
COc1ccc(CN2CCCC(CO)(Cc3cccc(Cl)c3)C2)cc1OC (configuration not stated)	-1	-13	8	x
CNC[C@@H]1OCCCC[C@H](C)Oc2ccc(NC(=O)Nc3ccccc3)cc2C(=O)N([C@@H](C)CO)C[C@@H]1C	1	x	6	x
CCNc1nc(NC(C)C)nc(N(n2cnnc2)S(=O)(=O)c2ccc(C)cc2)n1	x	126	x	x
Cc1ccc(-c2ccc3c(c2)O[C@H](CN(C)C(=O)C2CCCCC2)[C@@H](C)CN([C@H](C)CO)S3(=O)=O)cc1	x	x	-10	x
Fc1ccc(-c2nnc3ccc(N4CCCC4)nn23)cc1	-1	775*	x	-1
COc1cc(S(=O)(=O)NC2CCCC2)c(OC)cc1C	-3	435*	x	0
COc1cc(CN2CCCC(CO)(Cc3cccc(Cl)c3)C2)cc2c1OCO2 (configuration not stated)	-2	+	-41	1
O=C(C[C@@H]1C[C@H]2c3cc(NC(=O)NC4CCCC4)ccc3O[C@H]2[C@H](CO)O1)NCc1cccc(F)c1	6	x	0	x
COc1ccc(-c2ccc3c(c2)O[C@@H](CN(C)Cc2ccccc2C(=O)O)[C@@H](C)CN([C@@H](C)CO)S3(=O)=O)cc1	-1	x	15	x
O=C(Nc1ccc(C(F)(F)F)cc1)c1ccc2nc[nH]c2c1	0	-11	-21	x
C[C@H](CO)N1C[C@H](C)[C@@H](CN(C)S(=O)(=O)c2cn(C)cn2)Oc2c(NC(=O)Nc3ccc(F)cc3)cccc2C1=O	x	x	-16	x
COc1ccc(NC(=O)Nc2ccc(OC)cc2)cc1	0	391*	-11	0
Clc1ccc(N2COC3c4cccc5cccc(c45)C32)cc1 (configuration not stated)	3	-32	5	x
O=C(CN1CCCCCCC1)Nc1ccc(Cl)cc1Cl	x	-8	x	x
COc1cccc(NC(=O)N2C[C@H](O)COC[C@H]3O[C@H](CC(=O)NCCCN4CCOCC4)CC[C@@H]32)c1	-2	x	-3	x
O=C(N/N=C/c1cccc(F)c1)c1c(O)c2c([nH]c1=O)CCCC2	x	-2	x	x
CN(C)CC#Cc1cccc(-c2nc(C(=O)N3CCN(C)CC3)cc3c2[C@@H](CCO)N(S(=O)C(C)(C)C)C3)c1 (some centres not stated)	-1	x	x	x
CO[C@H]1CN(C)C(=O)c2ccc(NC(=O)Nc3c(C)noc3C)cc2OC[C@H](C)N(C)C[C@H]1C	-1	x	7	x
SMILES	Cneo AK release	Mot1-301 SUMO	Statin myotox sup	Yeast Mot1 SUMO
CCOC(=O)C1(CCOc2ccccc2)CCN(Cc2cc(OC)ccc2OC)CC1	1	-15	-16	x
COc1cccc(-n2nnc3c(=O)n(CC(=O)N4CCCc5ccccc54)cnc32)c1	-1	+	48	0
COCc1nnc(NC(=O)CC(c2ccccc2)c2ccccc2)s1	x	4	1	x
Nc1nc2ccccc2cc1-c1cccs1	-2	435*	-2	-1
CSc1ncccc1C(=O)NC1CCCc2c1cnn2-c1ccc(C)c(C)c1 (configuration not stated)	2	458*	10	1
CCCNC(=O)c1cc2c(C(F)(F)F)nn(C)c2s1	-2	859*	16	0
COc1ccc(-c2cc(CC3(C(=O)O)CCN(C(=O)OC(C)(C)C)CC3)on2)c(OC)c1	0	381*	-3	1
O=C1CC(c2ccccc2)c2ccc(O)cc2O1 (configuration not stated)	-4	+	-3	0
COc1ccc(CN(C)C[C@H]2OCCCC[C@H](C)Oc3ccc(NS(=O)(=O)c4cccs4)cc3C(=O)N([C@H](C)CO)C[C@H]2C)cc1	1	x	x	x
CCC(C)c1ccc(S(=O)(=O)N2CCN(C(=O)COc3ccc4c(C)cc(=O)oc4c3)CC2)cc1 (configuration not stated)	x	524*	19	0
Cc1ccc(Nc2cc(=O)oc3ccccc23)c(C)c1	0	-6	-15	x
O=C(O)c1cc(NN=Nc2cccc([N+](=O)[O-])c2)cc([N+](=O)[O-])c1	-2	79	7	x
COC(=O)[C@@H]1[C@@H](CO)[C@@H]2Cn3c(ccc(C4=CCCC4)c3=O)[C@@H]2N1C(=O)C1CCC1	-8	x	14	x
